Test [1] deals with Poly [ADP-ribose] polymerase 1 (Homo sapiens, UniProt P09874). In words: Inhibition of PARP1.
A further test deals with DU-145. The test is described as follows: Cytotoxicity against human DU145 cells at 10 uM by MTT assay. The class given is functional.
For test [2], the system named is HCT-116. In words: Induction of etoposide-induced cytotoxicity in human HCT116 cells assessed as potentiation factor, ratio of cytotoxic IC50 for etoposide alone to cytotoxic IC50 etoposide in presence of drug. Type of test: functional. Put shortly: (§1)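 HCT116 cells in RPMI 1640 with 10% FBS at 37 °C under 5% CO2 were seeded at 3 x 10^4 cells/well and grown overnight. On day 2, medium was replaced with graded temozolomide or etoposide, with or without PARP-1 inhibitor at 0.5 µM. On day 4, CCK-8 was added for 4 h and A450 read. IC50 came from four-parameter logistic fits. Potentiation factor = IC50 (agent alone)/IC50 (agent + inhibitor); mean±S.D. of ≥3 independent experiments.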

Test [3] concerns HCT-116. The test is described as follows: Induction of temozolomide-induced cytotoxicity in human HCT116 cells assessed as potentiation factor, ratio of cytotoxic IC50 for temozolomide alone to cytotoxic IC50 temozolomide in presence of drug. The class given is functional. Put shortly:
as §1

Test [4] concerns HCT-116. The test is described as follows: Cytotoxicity against human HCT116 cells after 2 days. Conditions: HCT-116, 48 h.

The source of these data is ChEMBL document CHEMBL1152644, “Synthesis of isoquinolinone-based tetracycles as poly (ADP-ribose) polymerase-1 (PARP-1) inhibitors” (Bioorg Med Chem, 2009).

Counter-ions that a name gives are not always drawn.

Chain of Poly [ADP-ribose] polymerase 1 (P09874 whole entry): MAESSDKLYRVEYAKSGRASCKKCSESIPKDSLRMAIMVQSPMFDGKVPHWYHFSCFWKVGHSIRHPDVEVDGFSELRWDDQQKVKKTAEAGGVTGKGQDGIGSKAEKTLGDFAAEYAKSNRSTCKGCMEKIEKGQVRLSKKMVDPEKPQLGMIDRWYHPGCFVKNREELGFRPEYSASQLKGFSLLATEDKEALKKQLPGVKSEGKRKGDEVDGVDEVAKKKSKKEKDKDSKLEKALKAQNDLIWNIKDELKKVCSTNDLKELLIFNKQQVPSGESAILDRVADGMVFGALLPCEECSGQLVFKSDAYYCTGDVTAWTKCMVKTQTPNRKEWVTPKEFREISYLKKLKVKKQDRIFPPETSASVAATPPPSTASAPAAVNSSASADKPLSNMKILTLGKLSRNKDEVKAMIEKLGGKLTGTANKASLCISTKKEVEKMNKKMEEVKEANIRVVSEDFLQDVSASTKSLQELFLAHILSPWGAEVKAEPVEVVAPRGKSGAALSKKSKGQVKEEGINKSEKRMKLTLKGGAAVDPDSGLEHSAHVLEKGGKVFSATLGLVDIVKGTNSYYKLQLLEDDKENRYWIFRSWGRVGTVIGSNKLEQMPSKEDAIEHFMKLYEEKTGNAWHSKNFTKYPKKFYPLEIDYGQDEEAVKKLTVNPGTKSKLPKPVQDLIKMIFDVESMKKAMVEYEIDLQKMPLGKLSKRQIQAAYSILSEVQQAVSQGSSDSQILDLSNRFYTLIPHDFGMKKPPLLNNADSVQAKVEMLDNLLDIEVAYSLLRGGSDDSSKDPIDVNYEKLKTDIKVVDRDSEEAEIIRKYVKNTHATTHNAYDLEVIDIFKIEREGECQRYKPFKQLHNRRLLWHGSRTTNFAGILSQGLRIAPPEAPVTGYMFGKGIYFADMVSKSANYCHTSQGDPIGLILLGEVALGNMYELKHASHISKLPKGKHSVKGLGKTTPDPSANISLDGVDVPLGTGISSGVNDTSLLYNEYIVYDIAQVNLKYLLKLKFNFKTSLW

Broadly, the IC50 is the concentration at which inhibition is half-maximal. Higher therefore signals weaker potency. Consider `O=C1NCCc2c(OCCCCN3CCCCC3)cccc21`, for which, in test [1], the IC50 worked out at 10.8 µM.

As a reminder, the inhibition is the change of the read-out against control, counted positive when it falls. Turning to `Cc1ccc2nc3c4ccccc4c(=O)[nH]c3n2c1`, at 10 µM the inhibition with DU-145 was 19.2%. Also, in test [1], the IC50 turned out to be 4.27 µM.

On to `O=c1[nH]c2c(nc3cc(Cl)ccn32)c2ccccc12`, for which testing at 10 µM in the test on DU-145 gave an inhibition of 11.4%. In addition, the IC50 in test [1] was found to be 5.87 µM.

On to `O=c1[nH]c2c(nc3ncccn32)c2ccccc12`, for which the inhibition at 10 µM with DU-145 amounted to 14.2%. The compound further returned an IC50 in test [1] of 5.78 µM.

`O=c1[nH]c2c(nc3c4ccccc4ccn32)c2ccccc12` came in with an inhibition at 10 µM in the test with DU-145 of 25.5%. The compound also had an IC50 in test [1] of 4.11 µM.

The compound `O=c1[nH]c2c(nc3ccc(Cl)cn32)c2ccccc12` yielded an inhibition at 10 µM in the test with DU-145 of 0.2%. This compound also displayed an IC50 in test [1] of 14.8 µM.

In turn, `O=c1[nH]c2c(nc3cc(S(=O)(=O)NCCCN4CCOCC4)ccn32)c2ccccc12` came in with an IC50 in test [1] of 0.036 µM.

For `O=c1[nH]c2c(nc3ccc(Br)cn32)c2ccccc12`, in the test on DU-145, testing at 10 µM gave an inhibition of 6.8%. Further, the IC50 in test [1] was determined as 12.1 µM.

`COc1cc2nc3c4ccccc4c(=O)[nH]c3n2cn1` came in with an inhibition at 10 µM in the test with DU-145 of 0%. Also, in test [1], the IC50 is over 100 µM.

As to `Cc1cccc2nc3c4ccccc4c(=O)[nH]c3n12`, in the test on DU-145, at 10 µM the inhibition was 25.6%. For the same compound, in test [1], the IC50 is over 100 µM.

Consider `O=c1[nH]c2c(nc3ccccn32)c2ccccc12`, for which the inhibition at 10 µM in the test on DU-145 worked out at 7.9%. The compound further showed an IC50 in test [1] of 0.85 µM.

Consider `Cc1cc(C)n2c(c1)nc1c3ccccc3c(=O)[nH]c12`, for which at 10 µM the inhibition in the test on DU-145 was 38.5%. Also, the IC50 in test [1] is over 100 µM.

In the test on DU-145, `Cc1cccn2c1nc1c3ccccc3c(=O)[nH]c12` returned an inhibition at 10 µM of 9.1%. Also, the IC50 in test [1] was 3.31 µM.

With `Cc1ccn2c(c1)nc1c3ccccc3c(=O)[nH]c12`, the inhibition at 10 µM with DU-145 worked out at 0%. For the same compound, the PF50 with HCT-116 [2] and in the test with HCT-116 [3] was 1.7 throughout. This compound came in with an IC50 in test [1] of 0.47 µM.

As to `Cc1ccn2c(n1)nc1c3ccccc3c(=O)[nH]c12`, in the test with DU-145, 10 µM produced 27.7% inhibition. Besides, the PF50 amounted to 1.2 with HCT-116 [2] and 1.1 with HCT-116 [3]. Also, in test [1], the IC50 turned out to be 0.56 µM.

In the test on DU-145, `O=c1[nH]c2c(nc3cnccn32)c2ccccc12` returned an inhibition at 10 µM of 18.7%. Besides, in test [1], half-maximal inhibition (IC50) was put at 3.23 µM.

In the test with DU-145, `CC[C@@]1(O)C(=O)OCc2c1cc1n(c2=O)Cc2cc3ccccc3nc2-1` [CAMPTOTHECIN] gave an inhibition at 10 µM of 69.4%.

As to `COc1cccc2c1C(=O)c1c(O)c3c(c(O)c1C2=O)C[C@@](O)(C(=O)CO)C[C@@H]3O[C@H]1C[C@H](N)[C@H](O)[C@H](C)O1` [DOXORUBICIN HYDROCHLORIDE], the inhibition at 10 µM in the test with DU-145 was found to be 70.3%.

As for `COc1cc([C@@H]2c3cc4c(cc3[C@@H](O[C@@H]3O[C@@H]5CO[C@@H](C)O[C@H]5[C@H](O)[C@H]3O)[C@H]3COC(=O)[C@H]23)OCO4)cc(OC)c1O` [ETOPOSIDE], at 10 µM the inhibition in the test with DU-145 was 72.1%. This compound had an IC50 in the test on HCT-116 [4] of 14.4 µM.

On to `Cn1nnc2c(C(N)=O)ncn2c1=O` [TEMOZOLOMIDE], for which the IC50 in the test with HCT-116 [4] amounted to 4.34 µM.
